Shown are actives, neighbours in structure and some others; about 4.4% of the full set was active somewhere.
HIF act: HIF pathway transcriptional activators, primary screen, cell-based, U2OS HRE-luciferase, luminescence; U2OS HRE-luciferase reporter; normalized: DMSO 0%, desferrioxamine 100%; activation, % at 7.5 µM (by protocol); 300,000 tested, 0.32% active;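 active = mean activation of at least 10% of the iron chelator positive control signal, with at least half of replicates also reaching 10%; inconclusive = mean and replicate majority disagree about reaching 10%; inactive = mean and most replicates under 10%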
HSF1 activator: HSF-1 activators, primary screen, NIH3T3-HGL cells, MG132 stress, luminescence, single point. 300,000 tested, 1.7% active. AID 504408, 2011. activation, % at 9 µM. NIH3T3-HGL HSF-1 luciferase reporter, 8 h; 100% = twice DMSO control signal;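 active = mean replicate activation of at least 50% with a set share of replicates each reaching 50%; inconclusive = only one of those two conditions met; inactive = mean below 50% and too few replicates reaching it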;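 also: 0% = median of the neutral control wells and 100% = twice that signal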
T cruzi inh: inhibitors of intracellular T. cruzi growth, primary screen, luminescence, NIH3T3 host cells; AID 1885, 2009; T. cruzi beta-gal in NIH3T3, 90 h; inhibition, % (concentration not given with the values); 300,000 tested, 1.4% active;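 active = mean inhibition across valid replicates above about 55%, limit read from the data; inconclusive = mean below that limit but half or more replicates reach it; inactive = mean below it, under half of replicates reach it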;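 also: signal also drops with host cell toxicity which is not excluded here; 0% = plate median of DMSO wells and 100% = zero luminescence signal; higher percent means less beta-gal luminescence so fewer parasites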
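Assay system: NIH/3T3 host cells with β-galactosidase reporter T. cruzi; input: 5,000 host fibroblasts per well; compound: single 50 nL compound addition per well in DMSO; timing: ≥90 h infection period, 3 h prior cell attachment; measured by: GalScreen β-gal luminescence, detergent lysis, 60 min; evaluation: percent inhibition of parasite-derived β-gal signal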
Calb FLC: C. albicans growth inhibition with fluconazole, primary screen, CaCi-2 strain, Alamar Blue fluorescence; C. albicans CaCi-2 (fluconazole-resistant clinical isolate) + fluconazole, 48 h; growth inhibition, % (no concentration beside the values); 300,000 tested, 0.57% active;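 active = growth inhibition above about 58% in most replicates, limit read from the data, passing the limit was not always enough; inconclusive = exactly half the replicates above a set limit; inactive = most replicates below a set limit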;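 also: all wells also contain fluconazole at 8 µg/ml as a sub-toxic cotreatment; 0% = median of DMSO wells and 100% = median of geldanamycin control wells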
HSF1 inhib: HSF1 inhibitors in luciferase reporter cells, primary screen, cell-based, NIH3T3, luminescence. NIH3T3-HGL HSE-luciferase, MG132-induced, luminescence 8 h; active compounds read low. activity change, negative = inhibition, % at 7.5 µM (by protocol). 300,000 tested, 0.77% active;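 active = more than half of replicate wells show activity change below -50%, luminescence cut by over half; inconclusive = some wells, but at most half, below -50%; inactive = no replicate well below -50%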;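 also: luciferase reports HSF-1 transcriptional activity via heat shock element; 0% = median of DMSO wells and -100% = zero luminescence signal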
* = called active by the depositor; ? = inconclusive; . = no result shown.

SMILES	HIF act	HSF1 activator	T cruzi inh	Calb FLC	HSF1 inhib
O=C(c1ccc(SCc2cccc(Br)c2)c([N+](=O)[O-])c1)N1CCN(c2ccccn2)CC1	0	-5	58*	27	6
O=C(CN1C(=O)c2ccccc2S1(=O)=O)N1CCOCC1	1	7	-7	5	-6
NC(=O)CSc1nnc(-c2ccc3c(c2)OCO3)o1	1	-4	-5	-1	1
COc1ccc(Cl)cc1-c1nc(SCC(=O)NCCN2C(=O)CSC2=O)n[nH]1	0	-5	0	2	-8
CN(C)c1oc(-c2ccc(OCc3ccc(Cl)cc3)cc2)nc1C#N	0	7	63*	3	1
O=C(Cc1ccccc1F)Nc1ccc(SC(F)F)cc1	1	59*	-7	-15	27
CCn1cc(CN(C)C(=O)/C=C/c2ccc([N+](=O)[O-])cc2)c(C)n1	0	-20	-1	11	0
Cc1sc2ncnc(N/N=C/c3cccc(O)c3)c2c1C	.	.	2	5	.
COc1ccc(C(c2c(O)ccc3ccccc23)N2CCOCC2)c(OC)c1 (stereo unspecified)	3	106*	48	87*	74
CCNC(=S)N=Nc1c(O)n(Cc2ccc(Cl)cc2)c2ccccc12	0	-5	-3	19	-6
COc1ccc(-n2c(-c3cccc(C)c3[N+](=O)[O-])n[nH]c2=S)cc1	0	29	4	74*	0
CCCN1CCC2(CC1)NC(C(=O)O)Cc1c2[nH]c2ccccc12 (stereo unspecified)	0	-11	-8	7	-6
Cc1cc([N+](=O)[O-])c2c(c1C)C1C=CCC1C(c1ccccn1)N2 (stereo unspecified)	0	-1	-1	15	2
Cc1ccc(NC(=O)NCc2ccccn2)c(C)c1	.	.	.	95*	.
COc1cccc(NC(=O)CSc2c3c(nc4ccccc24)CCCC3)c1	1	62*	22	18	51
S=C(NCCc1ccc(Cl)cc1)NC1CCCC1	1	27	-35	-33	14
Cc1ccc(N2CC(C(=O)OCC(=O)Nc3ccccc3F)CC2=O)cc1 (stereo unspecified)	-1	8	-20	-28	0
COc1ccc(S(=O)(=O)N2CCN(Cc3cccc(OC)c3OC)CC2)cc1	-1	8	6	-8	-5
CCn1ccc(-c2ccccc2)c(C#N)c1=O	0	-8	-9	9	-2
COc1ccc(CC(NC(C)=O)C(=O)NC2CCN(C(=O)Nc3ccc(Cl)cc3)CC2)cc1OC (stereo unspecified)	37*	-6	-3	-11	-5
Cc1nn(Cc2c(F)c(F)c(F)c(F)c2F)c(C)c1NC(=O)c1ccc(COc2ccc(Cl)cc2Cl)o1	0	2	67*	-10	-3
CC1(C)CC(=O)C2=C(C1)N1C(=C(C#N)C2c2ccccc2Cl)N=C(N)c2ccccc21 (stereo unspecified)	-1	28	7	14	23
CCCCNC(=O)/C(=C\c1ccc([N+](=O)[O-])o1)NC(=O)c1ccccc1	0	-1	63*	100*	-1
C=CCn1c(SCc2c(C)noc2C)nc2sc(C)c(C)c2c1=O	1	119*	17	-20	61
CC(=O)c1ccc(-n2cc(-c3ccc(C(C)(C)C)cc3)[n+]3c2SCCC3)cc1	0	-4	68*	101*	-11
SMILES	HIF act	HSF1 activator	T cruzi inh	Calb FLC	HSF1 inhib
Clc1cccc(CN2CCc3c([nH]c4ccccc34)C2)c1	-16	15	59*	0	-5
C/C(=N\Nc1cc(C)nc(-c2ccccc2O)n1)c1ccccc1	0	-39	?	-3	-27
C=C1/C(=C\C=C2/CCC[C@]3(C)[C@@H]([C@H](C)/C=C/[C@@H](O)C4CC4)CC[C@@H]23)C[C@@H](O)C[C@@H]1O	-1	-5	18	.	3
COc1ccc(C/C(O)=C(\C#N)c2nc3ccccc3[nH]2)cc1OC	0	59*	-43	19	15
O=C(Nc1ccc(Nc2ccccc2)cc1)c1cc([N+](=O)[O-])ccc1Cl	0	134*	41	9	107
CC(C)n1c(/C=C/[C@@H](O)C[C@@H](O)CC(=O)O)c(-c2ccc(F)cc2)c2ccccc21	-3	12	-11	47	17
COc1ccccc1NS(=O)(=O)c1cc(NC(=O)c2cccs2)ccc1N1CCCCC1	0	21	59*	8	15
COc1ccc(C(C(=O)NC2CCCCC2)N(Cc2cccs2)C(=O)Cc2c[nH]c3ccccc23)cc1 (stereo unspecified)	0	-6	41	68	-1
Cc1cccc(S(=O)(=O)NCCC(=O)OC(C)C(=O)NC(=O)NC2CCCCC2)c1 (stereo unspecified)	0	53*	-1	-5	21
O=C1c2cccc3cc([N+](=O)[O-])cc(c23)C(=O)N1c1nncs1	-1	4	-3	2	-5
COc1ccc(-c2nc(CN3CCC(C(=O)N4CCOCC4)CC3)c(C)o2)c(OC)c1	0	-11	-1	-9	-3
Cn1cc(Br)c(C(=O)Nc2sc3c(c2C#N)CCC3)n1	1	-5	27	-7	12
COc1cc(C(=O)NCc2nnc(SCC(=O)Nc3cc(C)cc(C)c3)o2)cc(OC)c1OC	0	-67	-10	2	-56*
O=C(c1nc2ccc(Cl)cn2c1CNCCc1cnccn1)N1CCCCCCC1	0	3	2	-10	-3
O=[N+]([O-])c1ccc2nc(-[n+]3c(-c4ccccc4)cc(-c4ccccc4)cc3-c3ccccc3)[nH]c2c1	.	-1	58*	69	13
CCN(CC(=O)Nc1ccc(S(=O)(=O)N2CCCC2)cc1)Cc1ccccc1	1	-5	8	-1	2
C=CCN=C1NN=C(c2ccc3c(c2)OCCO3)CS1	0	-63	18	-13	-56*
O=C1N(Cc2cccc(Cl)c2)C[C@@H]2C[C@@H](c3c[nH]c4ccccc34)N3CCC[C@@]123	0	17	58*	35	3
CN(C)c1ccc(C(=O)/C=C/c2ccco2)cc1	2	68*	2	-1	18
CC(=O)N1CCc2c(sc(NC(=O)c3ccc([N+](=O)[O-])o3)c2C#N)C1	0	-11	-18	11	-1
CC(=O)Nc1cccc(NC(=O)CSc2ccc(-c3ccccn3)nn2)c1	3	-3	6	27	-6
CCOc1ccc(Cn2ccnc2)cc1[N+](=O)[O-]	0	-10	17	2	-1
NC1=C([N+](=O)[O-])C(c2ccc3c(c2)OCO3)C2=C(CCCC2=O)O1 (stereo unspecified)	-1	7	-1	-3	-1
COc1cc(/C=N/NC(=S)Nc2cccc(S(=O)(=O)N(C)C)c2)cc(OC)c1O	0	2	-14	?	1
NC(=S)NCc1cccnc1	0	-4	-26	-8	-8
O=C1CCCN1CCC1CCN(C(=O)Nc2ccccc2)CC1	0	-73	-24	23	-68*
